Source: PubChem (Broad Institute)
DYRK1A inh: blocks rat Dyrk1A kinase activity | 0.43% of 310,000 active | Q63470 | inhibition, % at 12.5 µM | ADP-Glo luminescence, NFATc1 peptide; in the data active = inhibition above about 50%
ALR inh: human ALR oxidase inhibition via reduced H2O2 | 3.8% of 290,000 active | inhibition, % (no concentration beside the values) | purified ALR, DTT oxidation, H2O2 HRP-luminol luminescence | P55789;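 active = mean replicate inhibition above about 79%, with every replicate also reaching it, limit read from the data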
Target sequence (P55789 whole entry, looked up): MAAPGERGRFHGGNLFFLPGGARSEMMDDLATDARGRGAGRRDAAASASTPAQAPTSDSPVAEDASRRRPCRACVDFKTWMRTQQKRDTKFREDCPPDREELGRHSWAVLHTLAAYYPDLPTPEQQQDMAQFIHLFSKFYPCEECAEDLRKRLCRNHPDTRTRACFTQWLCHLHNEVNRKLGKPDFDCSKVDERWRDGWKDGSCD
CAL PDZ FP-1: CAL PDZ (human) peptide binding inhibition; inhibition, % at 24.9 µM; Q9HD26; purified CAL PDZ, TMR-peptide fluorescence polarization, 1 h; 0.92% of 300,000 active;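 active = mean inhibition of at least 30% with at least half of replicates also reaching 30%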
CAL PDZ FP-2: human CAL PDZ-peptide interaction inhibition. Q9HD26. purified CAL PDZ, TMR-peptide fluorescence polarization, 1 h. inhibition, % at 20 µM. 0.02% of 330,000 active. AID 504414;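 active = highest replicate inhibition of at least 40%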
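Assay system – tagged CAL PDZ protein CerCALP, purified · Timing – 1 h at RT · Compound – single point, 20 µM · Measured by – fluorescence polarization from S- and P-plane intensities, G-factor corrected · Evaluation – inhibition from polarization loss · Probe or stimulus – TMR reporter peptide T*-PRC34 · Buffer or medium – pH 7.4 phosphate-saline buffer, reducing agent, detergent, IgG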
Rtt109 HAT inh: C. albicans Rtt109 histone acetyltransferase inhibition; purified Rtt109/Vps75, ThioGlo CoA-SH fluorescence, 4 h; inhibition, % at 34.9 µM; 0.16% of 330,000 active; Q5AAJ8;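 active = inhibition of at least 50% in every replicate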
Target sequence (Q5AAJ8 whole entry, looked up): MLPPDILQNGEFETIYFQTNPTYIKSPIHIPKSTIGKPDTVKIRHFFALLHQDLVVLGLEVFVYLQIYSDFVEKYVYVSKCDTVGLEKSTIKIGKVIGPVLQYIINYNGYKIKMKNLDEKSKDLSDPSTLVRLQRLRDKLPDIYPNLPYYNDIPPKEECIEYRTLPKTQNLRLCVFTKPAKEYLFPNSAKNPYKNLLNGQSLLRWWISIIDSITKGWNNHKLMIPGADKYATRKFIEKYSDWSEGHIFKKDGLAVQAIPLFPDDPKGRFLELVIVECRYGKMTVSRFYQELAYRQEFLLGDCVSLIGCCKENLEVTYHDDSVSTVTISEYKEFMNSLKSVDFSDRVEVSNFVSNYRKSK
Dyrk1A artifact: interferes with ADP-Glo luciferase readout without Dyrk1A | AID 588348 | AC50, µM (doses to about 12 µM) | shares compounds with DYRK1A inh | ADP-Glo luciferase artifact assay, no Dyrk1A, luminescence | 1,300 tested, under 10 active;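 active = fitted half-maximal dose AC50 no more than ten times the top valid tested dose, with luminescence dropping as dose rises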
Numbers stand for hits; – = inactive; · = not tested or not shown. This is a sample that favours compounds with a hit; in the whole collection about 4.3% have one here.

SMILES | DYRK1A inh | ALR inh | CAL PDZ FP-1 | CAL PDZ FP-2 | Rtt109 HAT inh | Dyrk1A artifact
CN(C)CCNc1ccc(CO)c2oc3ccc(O)cc3c(=O)c12 | 52 | · | – | – | – | –
COc1cccc(Nc2nc(-c3sc(C)nc3C)cs2)c1 | · | – | – | – | – | ·
O=C(CN1CCN(S(=O)(=O)c2ccc3ccccc3c2)CC1)Nc1ccc(N2CCOCC2)cc1 | – | · | – | – | – | ·
O=C(Cn1nc(C(=O)O)c2ccccc2c1=O)Nc1cc(Cl)ccc1-n1cncn1 | – | – | – | – | – | ·
O=C(O)c1ccc(N=Nc2c(-c3ccccc3)[nH]oc2=O)cc1 | – | – | – | – | – | ·
COc1ccc(CC(=O)Nc2ccc(F)c(S(=O)(=O)N3CCOCC3)c2)cc1 | – | · | · | – | – | ·
c1coc(C2Nc3ccccc3C3OCCC23)c1 (stereo not drawn) | – | – | – | – | – | ·
CCc1cc(-c2n[nH]c(C)c2-c2ccccc2Cl)c(O)cc1OC | – | – | – | – | – | ·
Clc1ccc(Sc2oc(/C=N/n3cnnc3)cc2Br)cc1 | · | – | – | – | – | ·
CCCn1c2ccccc2c2cn[nH]c(=O)c21 | 54 | – | – | – | – | –
O=C1c2ccccc2C(=O)C1c1ccccn1 | 61 | – | – | – | – | –
Cc1ccc(CNC(=O)c2cc3c(=O)n(C)c4ccccc4c3n2C)o1 | 62 | – | · | – | – | –
Cc1cc(C)cc(-n2ncc3c2CCCC3NC(=O)CCN2CCCC2=O)c1 (stereo not drawn) | – | – | – | – | – | ·
O=C(N=C1SC2CS(=O)(=O)CC2N1c1ccc(Cl)cc1)C1CCCO1 (stereo not drawn) | · | – | – | – | – | ·
CS(=O)(=O)Nc1ccc(-c2ccc(/C=C3\SC(N)=NC3=O)o2)cc1 | 84 | – | – | – | – | –
Cc1cc(NC(=O)CCCn2cc([N+](=O)[O-])cn2)n(Cc2ccc(F)cc2)n1 | – | – | – | – | – | ·
O=C(COC(=O)c1cc(S(=O)(=O)Nc2ccccc2Cl)ccc1O)Nc1ccc(F)c(F)c1F | – | – | – | – | – | ·
COc1ccc(/C=N/NC(=O)c2cc3cc(OC)c(OC)cc3[nH]2)cc1 | – | – | – | – | – | ·
COc1cc(C(=O)Nc2cccc(-c3nncn3C)c2)cc(OC)c1OC | 77 | – | – | – | – | –
COc1ccc(/C=C2\SC(=O)NC2=S)cc1OC | 58 | · | – | – | – | –
C=CCOC(=O)C1=C(C)NC(=O)NC1c1ccc(Cl)cc1 (stereo not drawn) | 67 | – | · | – | – | –
CCn1c2ccccc2c2nc3cc(C(=O)O)ccc3nc21 | 62 | · | – | – | · | –
Cc1cccc(OCC(=O)Nc2nc3ccc([N+](=O)[O-])cc3s2)c1 | 64 | · | – | – | – | –
COC(=O)c1ccc(C(=O)OC)c(NC(=O)CN2CCN(c3ccc(OC)cc3)CC2)c1 | – | – | – | – | – | ·
CN(C)S(=O)(=O)N1CCN(c2cccc(Cl)c2)CC1 | – | – | – | – | – | ·
SMILES | DYRK1A inh | ALR inh | CAL PDZ FP-1 | CAL PDZ FP-2 | Rtt109 HAT inh | Dyrk1A artifact
COc1ccc(O)c(-c2cc(-c3cccs3)[nH]n2)c1 | 70 | – | · | – | – | –
O=C(NCc1ccccc1)C1=C[C@H](c2ccccc2)C[C@H](OCc2ccc(CO)cc2)O1 | 52 | – | – | – | – | –
O=c1c2c3c(sc2n2c(=S)[nH]nc2n1-c1ccccc1)CCC3 | 55 | – | · | – | – | –
Clc1ccc(C2CC(c3cccs3)n3ncnc3N2)c(Cl)c1 (stereo not drawn) | 61 | – | · | – | – | –
CN1CCN(c2nc(-c3cccc([N+](=O)[O-])c3)nc3ccccc23)CC1 | – | – | – | – | – | ·
NC(=O)c1c(NC(=O)c2ccc(N3C(=O)CCC3=O)cc2)sc2c1CCCC2 | 60 | 93 | – | – | – | –
O=C1[C@H]2[C@H](C=CC[C@H]2C(=O)N2CCOCC2)CCN1Cc1ccccc1 | 53 | – | – | – | – | –
O=S(=O)(Nc1ccc(N2CCCCC2)cc1)c1ccc(F)cc1F | · | – | · | · | · | ·
COCc1cc(C)nc(N2CCN(Cc3ccccc3)CC2)c1C#N | – | – | – | – | – | ·
N#CC1=C(N)Oc2ccc3ccc(O)cc3c2C1c1ccsc1 (stereo not drawn) | 77 | · | – | – | – | –
COc1ccc2c3c([nH]c2c1)C(C)N(CCC(=O)NN)CC3 (stereo not drawn) | 74 | – | – | – | – | –
Cc1ccc(S(=O)(=O)N2CCN(C(=O)/C=C/c3ccccc3)CC2)cc1C | · | · | · | – | – | ·
O=C(O)c1cccc(Nc2c3ccccc3nc3ccccc23)c1 | – | – | · | – | – | ·
COc1ccc(/C(C)=N/NC(=O)Cc2c(C)nc(C)[nH]c2=O)cc1 | – | – | – | – | – | ·
Cc1ccc(NC(=O)c2cc3ccccc3o2)nc1 | – | – | – | – | – | ·
Nc1nc(N)c2c(ccc3nccc32)[nH]1 | 55 | – | – | – | – | –
Cc1cc([N+](=O)[O-])nn1Cc1ccccc1F | 51 | – | – | – | – | –
COC1=CC(=O)c2c(ccc3ncnc(N)c23)C1=O | 51 | · | – | – | – | –
CSc1nnc(C)c(=O)n1COC(=O)/C=C/c1ccc2c(c1)OCO2 | – | – | – | – | – | ·
O=C(NNc1ccc(Cl)cc1)c1c(F)cccc1Cl | · | – | – | – | – | ·
COc1ccc(N(CC(=O)NC2CCCCC2)C(=O)CCC(=O)Nc2nc(C)cs2)cc1OC | – | – | – | – | – | ·
O=C1NC(=S)SC1=Cc1cc(Br)ccc1O | 84 | · | – | – | – | –
Cc1cccc(-n2c(-c3ccc(Br)o3)n[nH]c2=S)c1 | – | – | – | – | – | ·
O=C(COC(=O)c1ccccc1F)NCc1ccc2c(c1)OCO2 | – | · | – | – | – | ·
Cc1c(C(=O)O)cccc1-n1c(C)cc(/C=N/Nc2ccc([N+](=O)[O-])cn2)c1C | 59 | · | – | – | – | –
SMILES | DYRK1A inh | ALR inh | CAL PDZ FP-1 | CAL PDZ FP-2 | Rtt109 HAT inh | Dyrk1A artifact
CCn1cc(S(=O)(=O)N2CCCC2)cn1 | – | – | – | – | – | ·
O=C1NC(=S)SC1=Cc1ccc(F)cc1 | 84 | · | · | – | – | –
COc1ccccc1NC(=S)N/N=C/c1ccc(O)cc1 | 51 | · | – | – | – | –
COc1ccc2c(c1)[nH]c1c(Cl)ncnc12 | 65 | – | – | – | – | –
O=C(CSc1nc2ccc(NC(=O)c3ccccc3C(=O)O)cc2s1)Nc1ccc(F)c([N+](=O)[O-])c1 | – | · | – | – | – | ·
Cn1c(C(=O)NCC2CCCO2)cc2c(=O)n(C)c3ccccc3c21 (stereo not drawn) | 55 | · | – | – | – | –
